In general, IC50 refers to the midpoint of a concentration-inhibition curve. A lower IC50 goes with higher potency. As a reminder, the Tmax is the time at which the peak concentration occurs. What is called Cmax is the peak of the concentration-time curve. A word on the half-life: it is the time in which the quantity being followed falls by half. A low value points to fast loss. What is called CC50 is the concentration giving 50% cytotoxicity. Lower therefore signals harm at low concentration.

We go through four compounds from ChEMBL document CHEMBL1671757, “In vitro profiling of pramiconazole and in vivo evaluation in Microsporum canis dermatitis and Candida albicans vaginitis laboratory models” (Antimicrob Agents Chemother, 2010).

Calls of active or inactive are those of the source. The rule behind the calls is not given here.

The subject of series [1] is Trichophyton rubrum. Nature of the series: Antifungal activity against 5 x 10^6 CFU/ml Trichophyton rubrum B68183 by resazurin based fluorimetry assay. In kind it is functional, organism-based. In short, it runs like this:
(§1)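 Isolates were grown on Sabouraud dextrose agar, with stocks of 5×10^6 CFU/ml in RPMI-MOPS plus 10% glycerol kept in liquid nitrogen. Each well held 10^3 CFU in 200 μl RPMI-MOPS with compound dilutions, top concentration 64 μM. After incubation, resazurin was added and fluorescence read (ex 550, em 590 nm). IC50 was relative to untreated controls, as the mean ± SD of five independent repeats.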

Series [2] deals with Trichophyton quinckeanum. Nature of the series: Antifungal activity against 5 x 10^6 CFU/ml Trichophyton quinckeanum B68683 by resazurin based fluorimetry assay. In kind it is functional, organism-based. In short, it runs like this:
as §1
On the technique in general: Alamar Blue is a resazurin reagent that responds to reducing activity.

Series [3] is described as follows: Tmax in guinea pig infected with 10^6 CFU Microsporum canis B68128 at 10 mg/kg, po administered 2 hrs before infection for 5 days. In kind it is ADME, organism-based, Cavia porcellus. Further details: dose 10 mg/kg, route oral. Particulars: in vivo.
Series [4] concerns Kluyveromyces marxianus. Nature of the series: Antifungal activity against 5 x 10^6 CFU/ml Candida kefyr B46120 by resazurin based fluorimetry assay. In kind it is functional, organism-based. The method in brief:
as §1

Series [5] in a line: Cmax in plasma of guinea pig infected with 10^6 CFU Microsporum canis B68128 at 10 mg/kg, po administered 2 hrs before infection for 5 days. In kind it is ADME, organism-based, Cavia porcellus. The arrangement: dose 10 mg/kg, route oral.
In series [6] the test system is Trichophyton rubrum. Briefly: Antifungal activity against 5 x 10^6 CFU/ml Trichophyton rubrum J941704 by resazurin based fluorimetry assay. In kind it is functional, organism-based. The method in brief:
as §1

Series [7] concerns Candida albicans. Briefly: Antifungal activity against 5 x 10^6 CFU/ml Candida albicans B2630 by resazurin based fluorimetry assay. In kind it is functional, organism-based. The method in brief: as §1
A short description of series [8]: Half life in guinea pig infected with 10^6 CFU Microsporum canis B68128 at 10 mg/kg, po administered 2 hrs before infection for 5 days. The arrangement: dose 10 mg/kg, route oral. The settings on record: in vivo. In kind it is ADME, organism-based, Cavia porcellus.
A short description of series [9]: Cytotoxicity against human MRC5 cells. In kind it is cell-based. The method in brief:
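Human lung fibroblasts (MRC-5SV40) were tested in parallel with the fungal screens. CC50 is the concentration killing 50% of cells, given as the mean ± SD of five independent repeats.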

Series [10] deals with Trichophyton mentagrophytes. Nature of the series: Antifungal activity against 5 x 10^6 CFU/ml Trichophyton mentagrophytes B70554 by resazurin based fluorimetry assay. In kind it is functional, organism-based. In short, it runs like this: as §1
Series [11] deals with Microsporum canis. Nature of the series: Antifungal activity against 5 x 10^6 CFU/ml Microsporum canis B68128 by resazurin based fluorimetry assay. In kind it is functional, organism-based. The method in brief: as §1
Series [12] deals with Nakaseomyces glabratus. Nature of the series: Antifungal activity against 5 x 10^6 CFU/ml Candida glabrata B63155 by resazurin based fluorimetry assay. In kind it is functional, organism-based. The method in brief: as §1
For series [13], the system named is Candida albicans. Nature of the series: Antifungal activity against 5 x 10^6 CFU/ml Candida albicans B59163 by resazurin based fluorimetry assay. In kind it is functional, organism-based. In short, it runs like this:
as §1

Series [14] concerns Pichia kudriavzevii. Briefly: Antifungal activity against 5 x 10^6 CFU/ml Candida krusei B68404 by resazurin based fluorimetry assay. In kind it is functional, organism-based. In short, it runs like this: as §1
The subject of series [15] is Candida albicans. Nature of the series: Antifungal activity against 10^7 CFU/ml Candida albicans B2630 infected in vulvovaginitis rat model assessed as fungal burden at 10 mg/kg, po SID. In kind it is functional, organism-based. Particulars: Vagina. Further details: dose 10 mg/kg. In short, it runs like this: (§2)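 Intravaginal infection with 10^7 CFU. Oral dosing once daily in PEG200, starting about 2 h before infection, for 5 days. […] Six rats in two experiments.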

Series [16] in a line: Cmax in plasma of guinea pig infected with 10^6 CFU Microsporum canis B68128 at 20 mg/kg, po administered 2 hrs before infection for 5 days. In kind it is ADME, organism-based, Cavia porcellus. The arrangement: dose 20 mg/kg, route oral.
Series [17] relates to Candida albicans. Briefly: Antifungal activity against 10^7 CFU/ml Candida albicans B2630 infected in vulvovaginitis rat model assessed as fungal burden at 5 mg/kg administered tropically twice daily measured after 3 days. In kind it is functional, organism-based. Further details: dose 5 mg/kg. Particulars: Vagina.
For series [18], the system named is Candida albicans. Nature of the series: Antifungal activity against 10^7 CFU/ml Candida albicans B2630 infected in vulvovaginitis rat model assessed as fungal burden at 5 mg/kg, po SID. In kind it is functional, organism-based. Further details: dose 5 mg/kg. The settings on record: Vagina. The method in brief:
as §2

A short description of series [19]: Half life in guinea pig infected with 10^6 CFU Microsporum canis B68128 at 20 mg/kg, po administered 2 hrs before infection for 5 days. In kind it is ADME, organism-based, Cavia porcellus. Further details: dose 20 mg/kg, route oral. Particulars: in vivo.
Series [20] in a line: Tmax in guinea pig infected with 10^6 CFU Microsporum canis B68128 at 20 mg/kg, po administered 2 hrs before infection for 5 days. In kind it is ADME, organism-based, Cavia porcellus. The arrangement: dose 20 mg/kg, route oral. Particulars: in vivo.
For series [21], the system named is Candida albicans. Briefly: Antifungal activity against 10^7 CFU/ml Candida albicans B2630 infected in vulvovaginitis rat model assessed as fungal burden at 10 mg/kg administered tropically twice daily measured after 3 days. In kind it is functional, organism-based. Further details: dose 10 mg/kg. Particulars: Vagina.
Series [22] is described as follows: Cmax in plasma of guinea pig infected with 10^6 CFU Microsporum canis B68128 at 40 mg/kg, po administered 2 hrs before infection for 5 days. In kind it is ADME, organism-based, Cavia porcellus. Further details: dose 40 mg/kg, route oral.
Series [23] is described as follows: Tmax in guinea pig infected with 10^6 CFU Microsporum canis B68128 at 40 mg/kg, po administered 2 hrs before infection for 5 days. Further details: dose 40 mg/kg, route oral. The settings on record: in vivo. In kind it is ADME, organism-based, Cavia porcellus.
Series [24] in a line: Half life in guinea pig infected with 10^6 CFU Microsporum canis B68128 at 40 mg/kg, po administered 2 hrs before infection for 5 days. In kind it is ADME, organism-based, Cavia porcellus. Further details: dose 40 mg/kg, route oral. The settings on record: in vivo.

Turning to `CN(C/C=C/C#CC(C)(C)C)Cc1cccc2ccccc12` [TERBINAFINE], the IC50 came out at 70 nM in [1]; 10 nM in series [2]; 6330 nM in series [4]; 30 nM in series [6]; 64000 nM in series [7]; 60 nM in series [10]. The IC50 in [11] is 100 nM; in series [12], 30700 nM; in series [13], 3570 nM; in [14] it was 64000 nM. Besides, the Tmax in series [3] was 0.7 h. In [5], this compound gave a Cmax of 60 ng/mL. Moreover, the half-life in series [8] is 6.6 h. Moreover, the CC50 in series [9] amounted to 63000 nM.

For the compound `CCC(C)n1ncn(-c2ccc(N3CCN(c4ccc(OCC5COC(Cn6cncn6)(c6ccc(Cl)cc6Cl)O5)cc4)CC3)cc2)c1=O` (stereo not drawn) [ITRACONAZOLE], the IC50 amounted to 560 nM in [1]; 2930 nM in [2]; 400 nM in series [4]; 980 nM in series [6]; 1390 nM in series [7]; 370 nM in series [10]. In addition, the IC50 came out at 2020 nM in series [11], 3740 nM in [12], 1410 nM in [13] and 4210 nM in series [14]. The result in series [15], in series [17], in [18] and in [21] was Active. Moreover, the Cmax in series [16] amounted to 350 ng/mL. In series [9], the CC50 was 49300 nM. Besides, the half-life in series [19] was 13.9 h. Further, the Tmax in series [20] is 2 h.

With `CC(C)N1CCN(c2ccc(N3CCN(c4ccc(OC[C@H]5OC[C@](Cn6cncn6)(c6ccc(F)cc6F)O5)cc4)CC3)cc2)C1=O` [PRAMICONAZOLE], the IC50 in series [1] was determined as 350 nM; in series [2], 1340 nM; in series [4], 130 nM; in [6] it was 190 nM; in [7], 1830 nM; in series [10], 150 nM. Further, the IC50 in series [11] came out at 180 nM; in series [12], 650 nM; in series [13], 40 nM; in series [14], 870 nM. In addition, the result in series [15], in series [17], in series [18] and in series [21] was Active. The compound also returned a Cmax in series [22] of 180 ng/mL. Moreover, the CC50 in series [9] turned out to be 53300 nM. For the same compound, the Tmax in [23] is 4 h. For the same compound, in [24], the half-life was 23 h.

`Clc1ccc(COC(Cn2ccnc2)c2ccc(Cl)cc2Cl)c(Cl)c1` (stereo not drawn) [MICONAZOLE]: the IC50 in series [1] came to 330 nM; in series [2], 790 nM; in series [4], 30 nM; in [6], 140 nM; in series [7] it was 2500 nM; in series [10], 400 nM. Moreover, the IC50 in [11] is 230 nM; in [12], 120 nM; in [13], 300 nM; in series [14], 1400 nM. Moreover, the outcome in [17] and in series [21] was Active. Further, in [9], half-maximal cytotoxicity (CC50) was put at 29700 nM.
